# DAT uptake mod – modulates human dopamine transporter uptake under cocaine. 110,000 tested, 1.3% active. LLC-PK1 hDAT cells, [14C]-dopamine uptake with cocaine IC80; actives deviate in either direction. B-score at 10 µM. Q01959;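 active means Z score or B-score, a plate-position-corrected score, falls beyond the plate's 99.7% confidence bounds, in either direction; inactive means both scores lie inside the 99.7% bounds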;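 further: scored against the spread of the other compound wells on the same plate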
# Rev-RRE block – inhibitors of HIV-1 Rev-RRE RNA interaction; Rev peptide-RRE RNA binding, FRET; 97,000 tested, 0.79% active; inhibition, % at 8 µM; P05866;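 active means inhibition above the screen-wide mean plus 3 SD, cut at about 35% in these data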;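 further: 0% = median DMSO wells and 100% = median Neomycin B control wells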
# Target sequence (P05866 whole entry, looked up): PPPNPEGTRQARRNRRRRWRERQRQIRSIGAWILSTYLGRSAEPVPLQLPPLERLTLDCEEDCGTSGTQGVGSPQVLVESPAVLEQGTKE
#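 Test system: Cy5-tagged RRE RNA duplex with fluorescein-tagged Rev peptide | Read-out: % inhibition of FRET ratio versus controls | Probe or stimulus: Labelled Rev peptide | Incubation: 5 min RNA-compound premix plus 15 min binding step, 25 °C | Technique: FRET fluorescence readout | Benchmarks: DMSO low control, neomycin B high control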
# Measles CPE – protection of cells from measles virus; 140,000 tested, 1.5% active; protection (pct of control), % at 4 µM; Measles virus-infected cells, CPE protection, absorbance; in the data active means protection mostly above about 24%, no sharp cut-off; inactive means mostly below about 26%
# Cav32 inh – human Cav3.2 channel inhibition, primary screen; AID 449739; B-score at 10 µM; Cav3.2-expressing cells, Fluo-4 calcium fluorescence FDSS; stronger effect = lower value; 100,000 tested, 4% active;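 active means single-dose well whose peak fluorescence ratio is a statistical outlier from its plate by either plate-standardised score or position-corrected B-score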
# Phagocytosis inh – inhibitors of macrophage phagocytosis. J774A.1 macrophage IgG-bead phagocytosis, imaging. inhibition, % at 5 µM. 110,000 tested, 0.07% active;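 active means inhibition above the mean of the plate negative controls plus 5 SD, cut at about 13% in these data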;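 further: phagocytic index as fraction of beads internalized from green versus red external bead signal; plate controls were DMSO negative control for no effect and cytochalasin-D positive control for full effect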
# PTK2B oligo ant – Pyk2 (human) oligomerization antagonism. z-score (the deposit names both 25 µM and 10 µM). Q293 cells, Pyk2 FERM NanoBiT luminescence; stronger effect = lower value. 99,000 tested, 0.83% active. AID 1347419;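 active means Z-score of -3 or lower, scaled per plate to the spread of control and sample wells; inactive means z-score above -3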;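 further: negative z-score means lost luminescence so less FERM oligomerization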
# Active calls of the source: *; nt = not tested or not shown; [ ] = another dose, or the depositor's remark. A selection: hits, their analogues and other compounds. The true share with any hit is near 5.9%.
SMILES,DAT uptake mod,Rev-RRE block,Measles CPE,Cav32 inh,Phagocytosis inh,PTK2B oligo ant
N#Cc1cc2c(nc1SCc1ccccc1)CCC2,-0.817,-0.6,11.9,-0.14,nt,0.3
CC1CCN(C(=O)CSCC(=O)Nc2nc(-c3cccs3)cs2)CC1,2.07,nt,14.2,-5.69*,nt,nt
Cc1oc(-c2ccccc2Cl)nc1CSCC(=O)NC1CCCC1,1.37,9.2,9.5,-4.5*,-1.3,0.06
Cc1cccc(-n2nnc(C(=O)N3CCc4ccccc4C3)c2N)c1,0.475,12.9,10.7,-4.67*,nt,-0.4
O=C(Nc1ccc(N2CCCC2)cc1)c1cccc(F)c1,0.518,3.5,9.9,-5.68*,nt,-0.58
Cc1c(C(=O)N2CCN(C)CC2)oc2c1C(=O)CC(C)(C)C2,-0.00202,5.0,3.2,0.511,nt,-0.3
CCOC(=O)C1=NN(C(C)=O)C2(CC(=O)N(c3ccc(C)c(C)c3)C2=O)C1 (configuration not stated),nt,nt,20.3,nt,-5.8,nt
Cc1cc(C(=O)CSc2ccc(F)cc2)cc(C)c1OC(=S)N(C)C,0.921,15.0,4.8,-0.816,-0.6,-0.56
COCCCNC(=S)N1CCN(S(C)(=O)=O)CC1,nt,nt,16.8,nt,1.6,nt
Cc1ccc(S(=O)(=O)NCCCCCC(=O)Nc2cccc(C)c2)cc1,nt,nt,4.4,nt,-5.8,nt
C=CCn1c(SCc2c(C(=O)OC)sc(N)c2C(=O)OC)nnc1-c1ccc(Br)cc1,1.62,8.3,2.5,-4.65*,0.5,-0.85
COc1cccc(C(C)NC(=O)Nc2cccc(C(F)(F)F)c2)c1 (configuration not stated),-2.3,20.5,4.1,-8.29*,-2.6,-2.07
COc1cc(C(CCN2CCOCC2)c2c(OC)cc(OC)c3c(C)cc(=O)oc23)cc(OC)c1OC (configuration not stated),2.79*,nt,nt,1.61,nt,nt
Cc1cccc(NC(=S)NNC(=O)c2csc(C)c2)c1,nt,nt,11.4,nt,0.2,nt
COC(=O)c1ccc(NC(=O)CCn2c(=O)oc3ccccc32)cc1,1.12,0.5,9.0,-0.0718,-0.2,-0.1
CCn1c(=O)cc(SCC(=O)NCCCN2CCN(c3ccccc3F)CC2)c2ccccc21,0.279,11.9,23.2,-3.39*,1.8,0.31
O=C1CCSc2ccc(Cl)cc2N1Cc1cccc(Cl)c1,1.25,10.8,10.2,-3.45,0.5,-0.97
CCOC(=O)N1CCC(NC(=O)CSCc2nc(-c3sccc3C)oc2C)CC1,2.77*,4.4,11.9,-0.456,nt,nt
CC(O)(CS(=O)(=O)Cc1ccccc1)C(=O)Nc1ccc(C(F)(F)F)cc1 (configuration not stated),-0.00827,6.5,12.6,-0.151,-1.2,0.02
Cc1cc(C)c2cc3c(N)c(C(=O)N4CCc5ccccc5C4)sc3nc2c1,0.159,71.7*,14.8,0.254,-0.8,0.46
COc1ccc(C(=O)Nc2ccc(NC(=O)c3cnccn3)cn2)cc1,0.207,-2.1,8.3,nt,nt,1.95
C=CCC1(O)C(=O)N2C(=C1C(=O)OCC)c1ccc3ccccc3c1CC2(C)C (configuration not stated),nt,-0.6,60.9*,nt,nt,-1.25
CCn1nc(C)c(/C=N/NC(=O)c2ccc3c(c2)c(C)c(C)n3Cc2ccccc2)c1C,-0.344,-0.1,1.9,-6.15*,-1.2,-2.2
CC1CCCCN1Cc1c(O)ccc2c(=O)c(-c3nc4ccccc4s3)c(N)oc12 (configuration not stated),nt,nt,1.6,nt,-7.5,nt
N#CCC1c2ccccc2CCN1C(=O)Nc1ccc(C(F)(F)F)cc1 (configuration not stated),-1.26,15.8,7.4,-2.91,-0.2,-2.59
CCC(SC1=NCCS1)C(=O)Nc1ccc(S(N)(=O)=O)cc1 (configuration not stated),nt,nt,17.5,nt,-2.0,0.41
Cc1cc(O)c(-c2n[nH]c3c2C(c2cccc(O)c2)N(Cc2cccnc2)C3=O)cc1Cl (configuration not stated),-0.0729,3.4,22.7,1.33,-2.9,-3.92*
Cc1ccc(NC(=O)CN(c2ccccc2)S(=O)(=O)N(C)C)cc1C,0.515,4.4,15.2,-3.64*,nt,-0.11
CCCOc1ccc(OC(=O)c2ccc(Br)o2)cc1,0.00734,0.3,13.1,-0.0491,nt,0.61
